The results in this text go back to ChEMBL document CHEMBL1772939, “Ferruginenes A-C from Rhododendron ferrugineum and their cytotoxic evaluation” (J Nat Prod, 2011).

Calls of active or inactive are those of the source. The calls are words filed in the database; no cut-off is given here.

Test [1] concerns the target Transient receptor potential cation channel subfamily V member 1 (Homo sapiens) (UniProt Q8NER1). Kind of test: Binding affinity to TRPV1 receptor at 20 uM by radioligand displacement assay. (Loss of bound radioactivity is the signal in a displacement assay; it reports binding, not function.)
For the next test, the system named is MCF7. Kind of test: Cytotoxicity against human MCF7 cells assessed as cell viability after 24 hrs by tryptan blue staining-based cell counting. The format is functional. The conditions noted are these: MCF7, 24 h. In short, it runs like this:
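MCF-7 breast adenocarcinoma cells (ATCC) in DMEM with 10% heat-inactivated FBS, 1% L-glutamine, 1% penicillin/streptomycin, 37 C, 5% CO2. Cultured at 0.2 × 10^6 cells/mL for 48 h before 24 h exposure to compounds or 0.3% DMSO. Trypsinized cells stained with 0.4% trypan blue and counted on a viability analyzer; IC50 from three independent experiments.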

Test [2] has as its target Cannabinoid receptor 1 (Homo sapiens) (UniProt P21554). The test is described as follows: Binding affinity to CB1 receptor at 20 uM by radioligand displacement assay.
Test [3] can be described thus: Cytotoxicity against human HeLaS3 cells assessed as cell viability after 24 hrs by tryptan blue staining-based cell counting. The format is functional. The conditions noted are these: HeLa S3, 24 h. An outline of the steps:
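HeLa-S3 cervix carcinoma cells (ATCC) grown in RPMI 1640 with 10% heat-inactivated FBS, 1% L-glutamine, 1% penicillin/streptomycin at 37 C, 5% CO2. Plated at 0.1 × 10^6 cells/mL for 24 h, then treated 24 h with compounds or 0.3% DMSO. Cells trypsinized, stained with 0.4% trypan blue, counted on a viability analyzer; IC50 from three independent experiments.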

Test [4] concerns the target T1, 5-hydroxytryptamine receptor 1A (Homo sapiens) (UniProt P08908).
T1 sequence (whole entry): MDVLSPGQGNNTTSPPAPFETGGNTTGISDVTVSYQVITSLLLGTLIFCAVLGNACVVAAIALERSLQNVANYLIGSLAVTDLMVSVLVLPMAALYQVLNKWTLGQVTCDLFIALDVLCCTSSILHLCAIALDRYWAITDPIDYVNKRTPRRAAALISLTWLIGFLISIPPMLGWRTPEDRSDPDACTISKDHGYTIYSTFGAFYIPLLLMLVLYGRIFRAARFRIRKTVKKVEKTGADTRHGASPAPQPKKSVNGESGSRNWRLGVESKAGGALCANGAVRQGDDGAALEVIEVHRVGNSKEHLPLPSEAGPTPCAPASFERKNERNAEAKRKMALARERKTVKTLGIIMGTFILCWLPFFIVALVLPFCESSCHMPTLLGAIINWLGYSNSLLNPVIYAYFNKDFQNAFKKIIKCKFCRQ
Kind of test: Binding affinity to 5HT1A receptor at 20 uM by radioligand displacement assay.

Test [5] deals with Cannabinoid receptor 2 (Homo sapiens) (UniProt P34972). Kind of test: Binding affinity to CB2 receptor at 20 uM by radioligand displacement assay.
Another test deals with HEK293. The test is described as follows: Cytotoxicity against human HEK293 cells assessed as cell viability after 24 hrs by tryptan blue staining-based cell counting. To be noted: HEK293, 24 h. An outline of the steps:
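HEK293 cells from ATCC, kept in DMEM with 10% heat-inactivated FBS, 1% L-glutamine, 1% penicillin/streptomycin, 37 C, 5% CO2. Seeded at 0.1 × 10^6 cells/mL in 24-well plates, grown 24 h, then exposed to compounds or 0.3% DMSO solvent for 24 h. Trypsinized cells stained with 0.4% trypan blue and counted by viability analyzer; IC50 from three independent experiments.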

A further test deals with HL-60. The test is described as follows: Cytotoxicity against human HL60 cells assessed as cell viability after 24 hrs by tryptan blue staining-based cell counting. The conditions noted are these: HL-60, 24 h. The format is functional. An outline of the steps:
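HL-60 promyelocytic leukemia cells (ATCC) kept in RPMI 1640 with 10% heat-inactivated FBS, 1% L-glutamine, 1% penicillin/streptomycin, 37 C, 5% CO2. Seeded at 0.1 × 10^6 cells/mL, grown 24 h, then exposed 24 h to compounds or 0.3% DMSO solvent. Suspension cells stained with 0.4% trypan blue and counted on a viability analyzer; IC50 from three independent experiments.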

Chain of Cannabinoid receptor 2 (Homo sapiens) (P34972 whole entry): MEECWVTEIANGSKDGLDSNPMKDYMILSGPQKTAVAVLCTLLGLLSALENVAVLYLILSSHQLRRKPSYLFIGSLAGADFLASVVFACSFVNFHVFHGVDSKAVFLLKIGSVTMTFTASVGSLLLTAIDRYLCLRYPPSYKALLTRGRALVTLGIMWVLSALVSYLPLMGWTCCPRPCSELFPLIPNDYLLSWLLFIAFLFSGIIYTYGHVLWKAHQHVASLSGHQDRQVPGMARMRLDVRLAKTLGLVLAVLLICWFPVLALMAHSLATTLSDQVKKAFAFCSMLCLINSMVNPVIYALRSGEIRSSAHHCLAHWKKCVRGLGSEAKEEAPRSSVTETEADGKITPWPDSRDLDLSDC
Chain of Cannabinoid receptor 1 (Homo sapiens) (P21554 whole entry): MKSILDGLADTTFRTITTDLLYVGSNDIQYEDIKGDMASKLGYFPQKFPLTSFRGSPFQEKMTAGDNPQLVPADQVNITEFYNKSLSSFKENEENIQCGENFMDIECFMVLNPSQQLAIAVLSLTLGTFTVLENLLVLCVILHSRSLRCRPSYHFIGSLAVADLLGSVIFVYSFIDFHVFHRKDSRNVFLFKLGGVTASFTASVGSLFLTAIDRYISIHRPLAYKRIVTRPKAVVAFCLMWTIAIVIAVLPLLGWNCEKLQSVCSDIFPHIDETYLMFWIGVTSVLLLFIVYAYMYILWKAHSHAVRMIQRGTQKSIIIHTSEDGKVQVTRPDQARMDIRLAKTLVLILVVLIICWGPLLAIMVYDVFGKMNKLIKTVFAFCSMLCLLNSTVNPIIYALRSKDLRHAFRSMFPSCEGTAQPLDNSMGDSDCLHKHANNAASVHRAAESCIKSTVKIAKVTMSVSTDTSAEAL
Chain of Transient receptor potential cation channel subfamily V member 1 (Homo sapiens) (Q8NER1 whole entry): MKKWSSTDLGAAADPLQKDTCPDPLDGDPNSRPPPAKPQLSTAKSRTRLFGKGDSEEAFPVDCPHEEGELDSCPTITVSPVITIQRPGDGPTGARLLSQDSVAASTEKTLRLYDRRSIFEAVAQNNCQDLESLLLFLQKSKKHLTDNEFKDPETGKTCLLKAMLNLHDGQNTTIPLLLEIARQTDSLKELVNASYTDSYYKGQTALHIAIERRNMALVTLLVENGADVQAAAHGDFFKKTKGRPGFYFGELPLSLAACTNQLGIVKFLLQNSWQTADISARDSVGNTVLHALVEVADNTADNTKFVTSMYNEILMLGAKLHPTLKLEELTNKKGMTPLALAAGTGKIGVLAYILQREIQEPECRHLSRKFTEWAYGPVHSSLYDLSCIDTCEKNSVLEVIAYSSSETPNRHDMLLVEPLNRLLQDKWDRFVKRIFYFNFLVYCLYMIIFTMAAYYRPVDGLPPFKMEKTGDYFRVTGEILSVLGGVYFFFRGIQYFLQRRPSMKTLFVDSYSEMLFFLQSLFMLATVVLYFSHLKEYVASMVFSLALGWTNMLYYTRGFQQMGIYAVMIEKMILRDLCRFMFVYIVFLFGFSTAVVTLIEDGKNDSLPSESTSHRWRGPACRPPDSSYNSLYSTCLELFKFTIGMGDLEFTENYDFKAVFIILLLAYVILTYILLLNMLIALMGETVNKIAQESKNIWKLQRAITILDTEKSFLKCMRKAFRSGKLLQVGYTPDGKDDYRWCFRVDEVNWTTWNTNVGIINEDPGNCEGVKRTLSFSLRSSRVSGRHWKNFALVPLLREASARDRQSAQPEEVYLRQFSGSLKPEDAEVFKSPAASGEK

As to `C=C(C)C(O)CCC(=C)[C@@H]1CCC(C)=C[C@H]1c1c(O)cc(C)cc1O` (mixture of isomers) [FERRUGINENE C], the outcome in test [1], in test [2] and in test [4] was inactive. Besides, the IC50 in the test with MCF7 is above 20 µM; in test [3], above 20 µM; in the test with HEK293, above 20 µM; with HL-60, above 13.7 µM. In addition, the result in test [5] was Active.

For `C=C(C)C(O)CCC(=C)[C@@H]1CC[C@](C)(O)[C@H]2Oc3cc(C)cc(O)c3[C@@H]12` (some centres not stated) [FERRUGINENE A], the outcome in test [1], in test [2], in test [4] and in test [5] was inactive. Besides, the IC50 (in the test with MCF7; in test [3]; in the test on HL-60) was above 20 µM throughout.

As for `C=C(C/C=C/C(C)(C)O)[C@@H]1CC[C@](C)(O)[C@H]2Oc3cc(C)cc(O)c3[C@@H]12` [FERRUGINENE B], in test [1], the result was Active. The concentration for half-maximal inhibition (IC50) (in the test with MCF7; in test [3]; in the test on HL-60) was above 20 µM in each case. For the same compound, the outcome in test [2], in test [4] and in test [5] was inactive.

As a reminder, the IC50 is the concentration that inhibits the measured activity by half.
